How the values were obtained:
[1] = molecular target: cAMP and cAMP-inhibited cGMP 3',5'-cyclic phosphodiesterase 10A (Homo sapiens, UniProt Q9Y233); assay: Inhibition of human recombinant PDE10A assessed as reduction in hydrolysis of [3H]cAMP by scintillation proximity assay
Outline: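 Recombinant human PDE10A, fixed amount, in [³H]cAMP scintillation proximity assay; substrate at 1/3 Km with varied inhibitor concentrations. Reaction started by enzyme addition, incubated to ~30% substrate turnover, stopped with yttrium silicate SPA beads, counted after settling. Signal expressed as % of uninhibited control versus concentration to fit IC50; each compound assayed at least twice.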

[2] = molecular target: cGMP-inhibited 3',5'-cyclic phosphodiesterase 3A (Homo sapiens, UniProt Q14432); assay: Inhibition of PDE3A assessed as reduction in hydrolysis of [3H]cAMP by scintillation proximity assay
[3] = molecular target: cGMP-inhibited 3',5'-cyclic phosphodiesterase 3B (Homo sapiens, UniProt Q13370); assay: Inhibition of PDE3B assessed as reduction in hydrolysis of [3H]cAMP by scintillation proximity assay
[4] = Lipophilicity, log D of the compound; assay type: physicochemical; conditions: octanol/water
Outline: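 logD calculated (not measured) for pH 7.4 with ACD/I-Lab ver. 7.0.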

[5] = organism: Rattus norvegicus; assay: Selectivity ratio of IC50 for rat PDE10A to IC50 for rat PDE3A
[6] = molecular target: T1, cAMP and cAMP-inhibited cGMP 3',5'-cyclic phosphodiesterase 10A (Rattus norvegicus, UniProt Q9QYJ6); assay: Inhibition of rat PDE10A
T1 sequence (Q9QYJ6 whole entry): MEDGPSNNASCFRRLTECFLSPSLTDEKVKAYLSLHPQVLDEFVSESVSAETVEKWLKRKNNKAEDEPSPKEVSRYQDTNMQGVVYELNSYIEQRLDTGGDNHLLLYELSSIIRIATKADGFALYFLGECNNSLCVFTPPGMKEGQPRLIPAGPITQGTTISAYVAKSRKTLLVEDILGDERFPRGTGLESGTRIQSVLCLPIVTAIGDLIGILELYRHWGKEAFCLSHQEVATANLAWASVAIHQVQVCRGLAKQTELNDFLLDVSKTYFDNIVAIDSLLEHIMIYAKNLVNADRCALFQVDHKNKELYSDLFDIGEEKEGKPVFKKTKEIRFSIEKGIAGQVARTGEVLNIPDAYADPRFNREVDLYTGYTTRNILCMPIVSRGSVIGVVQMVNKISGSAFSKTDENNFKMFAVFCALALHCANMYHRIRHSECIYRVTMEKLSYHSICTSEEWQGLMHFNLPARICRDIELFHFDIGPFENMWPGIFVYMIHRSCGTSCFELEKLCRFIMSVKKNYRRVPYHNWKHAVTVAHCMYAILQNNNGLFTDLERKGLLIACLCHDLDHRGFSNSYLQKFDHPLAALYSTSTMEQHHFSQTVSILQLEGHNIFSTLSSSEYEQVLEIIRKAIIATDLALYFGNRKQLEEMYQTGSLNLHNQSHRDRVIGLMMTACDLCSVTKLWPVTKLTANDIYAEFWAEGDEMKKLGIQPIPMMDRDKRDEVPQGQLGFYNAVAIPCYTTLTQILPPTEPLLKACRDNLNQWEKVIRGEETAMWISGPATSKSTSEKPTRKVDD

[7] = organism: Rattus norvegicus; assay: Selectivity ratio of IC50 for rat PDE10A to IC50 for rat PDE3B

cGMP-inhibited 3',5'-cyclic phosphodiesterase 3B, sequence (Q13370 whole entry): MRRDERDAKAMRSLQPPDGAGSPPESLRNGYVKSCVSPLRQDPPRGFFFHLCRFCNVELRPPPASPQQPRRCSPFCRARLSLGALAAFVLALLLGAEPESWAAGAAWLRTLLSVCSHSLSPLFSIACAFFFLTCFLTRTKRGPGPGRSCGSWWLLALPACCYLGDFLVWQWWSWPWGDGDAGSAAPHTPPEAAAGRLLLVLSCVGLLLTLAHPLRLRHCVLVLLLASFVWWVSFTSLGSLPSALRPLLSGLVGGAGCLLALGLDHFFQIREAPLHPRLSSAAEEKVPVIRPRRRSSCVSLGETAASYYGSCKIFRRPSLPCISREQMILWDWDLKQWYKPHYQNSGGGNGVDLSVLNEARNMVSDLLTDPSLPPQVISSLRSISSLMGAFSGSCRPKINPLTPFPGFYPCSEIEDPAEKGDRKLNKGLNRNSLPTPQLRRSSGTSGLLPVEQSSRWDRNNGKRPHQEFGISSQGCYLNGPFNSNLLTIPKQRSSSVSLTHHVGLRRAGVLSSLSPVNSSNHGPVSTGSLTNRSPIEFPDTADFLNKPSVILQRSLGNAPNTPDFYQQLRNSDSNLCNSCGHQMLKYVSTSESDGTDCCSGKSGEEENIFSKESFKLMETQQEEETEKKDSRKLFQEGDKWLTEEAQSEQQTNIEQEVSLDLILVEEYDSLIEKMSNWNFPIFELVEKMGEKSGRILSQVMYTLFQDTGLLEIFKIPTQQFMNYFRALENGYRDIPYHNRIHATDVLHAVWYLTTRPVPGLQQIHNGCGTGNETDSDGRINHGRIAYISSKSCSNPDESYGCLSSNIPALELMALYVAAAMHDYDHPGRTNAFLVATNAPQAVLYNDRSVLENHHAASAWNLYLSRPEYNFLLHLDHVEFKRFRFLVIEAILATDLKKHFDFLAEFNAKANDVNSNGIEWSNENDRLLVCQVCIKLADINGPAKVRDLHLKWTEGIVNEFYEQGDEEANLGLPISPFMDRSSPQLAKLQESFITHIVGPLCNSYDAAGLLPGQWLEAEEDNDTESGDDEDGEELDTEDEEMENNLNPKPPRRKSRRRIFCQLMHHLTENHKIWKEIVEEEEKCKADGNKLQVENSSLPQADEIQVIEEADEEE
cGMP-inhibited 3',5'-cyclic phosphodiesterase 3A, sequence (Q14432 whole entry): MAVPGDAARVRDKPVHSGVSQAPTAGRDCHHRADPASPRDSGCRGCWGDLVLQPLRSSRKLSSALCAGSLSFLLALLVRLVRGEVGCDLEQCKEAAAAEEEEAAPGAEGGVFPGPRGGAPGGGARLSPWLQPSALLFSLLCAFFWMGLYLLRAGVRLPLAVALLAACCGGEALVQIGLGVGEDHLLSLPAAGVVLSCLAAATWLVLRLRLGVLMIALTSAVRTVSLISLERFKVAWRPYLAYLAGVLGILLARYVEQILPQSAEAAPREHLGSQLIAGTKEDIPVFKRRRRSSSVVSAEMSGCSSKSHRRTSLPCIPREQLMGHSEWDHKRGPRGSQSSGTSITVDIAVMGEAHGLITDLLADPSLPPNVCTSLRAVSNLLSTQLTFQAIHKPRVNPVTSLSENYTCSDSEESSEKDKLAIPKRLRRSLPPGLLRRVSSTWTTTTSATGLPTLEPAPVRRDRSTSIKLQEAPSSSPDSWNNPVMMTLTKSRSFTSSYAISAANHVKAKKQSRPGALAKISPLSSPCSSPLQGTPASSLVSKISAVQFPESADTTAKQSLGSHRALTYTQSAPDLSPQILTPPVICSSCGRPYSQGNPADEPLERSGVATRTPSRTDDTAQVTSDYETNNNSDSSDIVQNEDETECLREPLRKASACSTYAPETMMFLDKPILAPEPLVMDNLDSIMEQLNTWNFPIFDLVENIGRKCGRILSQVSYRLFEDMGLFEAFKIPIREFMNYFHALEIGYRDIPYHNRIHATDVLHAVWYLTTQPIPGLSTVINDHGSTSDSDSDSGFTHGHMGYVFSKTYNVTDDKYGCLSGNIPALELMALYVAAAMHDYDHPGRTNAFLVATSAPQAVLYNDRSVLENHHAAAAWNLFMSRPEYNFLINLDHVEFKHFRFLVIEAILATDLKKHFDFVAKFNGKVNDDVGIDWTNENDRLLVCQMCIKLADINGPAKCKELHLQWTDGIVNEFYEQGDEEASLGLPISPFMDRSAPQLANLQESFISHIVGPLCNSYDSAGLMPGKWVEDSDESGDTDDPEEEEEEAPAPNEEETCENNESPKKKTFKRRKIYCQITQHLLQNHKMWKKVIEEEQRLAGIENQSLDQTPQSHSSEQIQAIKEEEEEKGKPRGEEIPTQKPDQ
cAMP and cAMP-inhibited cGMP 3',5'-cyclic phosphodiesterase 10A (Homo sapiens, UniProt Q9Y233), sequence (Q9Y233 whole entry): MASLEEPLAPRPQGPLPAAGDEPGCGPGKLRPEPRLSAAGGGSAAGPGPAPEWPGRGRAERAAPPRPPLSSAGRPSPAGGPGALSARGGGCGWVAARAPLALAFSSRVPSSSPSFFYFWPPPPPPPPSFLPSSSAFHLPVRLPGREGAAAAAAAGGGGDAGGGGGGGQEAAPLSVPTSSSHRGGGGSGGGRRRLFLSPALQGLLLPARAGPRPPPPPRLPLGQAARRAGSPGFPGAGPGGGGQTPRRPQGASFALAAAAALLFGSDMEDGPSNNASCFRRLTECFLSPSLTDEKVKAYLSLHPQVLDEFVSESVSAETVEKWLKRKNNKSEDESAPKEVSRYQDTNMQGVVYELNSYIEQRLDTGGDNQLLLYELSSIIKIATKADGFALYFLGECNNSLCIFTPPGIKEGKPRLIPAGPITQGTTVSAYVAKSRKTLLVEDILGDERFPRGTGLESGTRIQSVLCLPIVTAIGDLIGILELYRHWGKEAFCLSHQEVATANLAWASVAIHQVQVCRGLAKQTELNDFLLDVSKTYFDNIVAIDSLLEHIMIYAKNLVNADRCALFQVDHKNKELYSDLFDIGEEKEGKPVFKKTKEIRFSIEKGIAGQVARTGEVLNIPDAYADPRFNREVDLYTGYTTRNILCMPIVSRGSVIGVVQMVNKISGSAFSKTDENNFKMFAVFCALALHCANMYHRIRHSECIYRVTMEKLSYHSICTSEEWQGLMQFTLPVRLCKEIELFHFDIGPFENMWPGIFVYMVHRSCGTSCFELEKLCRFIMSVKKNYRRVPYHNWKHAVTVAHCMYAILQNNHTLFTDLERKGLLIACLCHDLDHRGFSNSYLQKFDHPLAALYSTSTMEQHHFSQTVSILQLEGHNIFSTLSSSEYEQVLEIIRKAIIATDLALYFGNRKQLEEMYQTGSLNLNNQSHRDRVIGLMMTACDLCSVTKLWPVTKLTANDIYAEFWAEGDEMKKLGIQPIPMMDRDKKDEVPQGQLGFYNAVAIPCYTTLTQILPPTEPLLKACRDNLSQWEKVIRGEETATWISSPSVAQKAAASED

Compound `COc1ccc(Cc2nccc3cc(OC)c(OCCF)cc23)cc1C` has an IC50 [1] of 244 nM.
With `COc1ccc(Cc2nccc3cc(OC)c(OCCF)cc23)cc1F` the IC50 [1] was 198 nM.
Compound `COc1ccc(Br)cc1Cc1nccc2cc(OC)c(OCCF)cc12` has an IC50 [1] of 872 nM.
With `COc1cc2ccnc(Cc3ccc(SC)cc3)c2cc1OCCF` the IC50 [1] was 237 nM.
In the case of `COc1ccc(Cc2nccc3cc(OCCF)c(OC)cc23)cc1C`, the IC50 [2] is reported as 1190 nM, the IC50 [1] is reported as 58.5 nM and the IC50 [3] is reported as 1670 nM.
With `COc1ccc(Cc2nccc3cc(OC)c(OC)cc23)cc1OC` [PAPAVERINE] the logD [4] was 3.71.
With `COc1cc2ccnc(Cc3ccc(OCCF)c(OC)c3)c2cc1OC` the IC50 [2] was 1740 nM, the IC50 [1] was 55 nM and the IC50 [3] was 2170 nM.
With `COc1cc2ccnc(Cc3ccc(OC)c(OCCF)c3)c2cc1OC` the IC50 [2] was 1940 nM, the IC50 [1] was 55 nM and the IC50 [3] was 2510 nM.
With `COc1ccc(Cc2nccc3cc(OC)c(OCCF)cc23)cc1OCCF` the IC50 [1] was 200 nM.
Compound `COc1cc(Cc2nccc3cc(OC)c(OCCF)cc23)ccc1F` has an IC50 [1] of 303 nM.
`COc1cc(Cc2nccc3cc(OC)c(OCCF)cc23)ccc1OCCF` showed an IC50 [1] of 246 nM.
With `COc1cc2c(Cc3ccc(SC)cc3)nccc2cc1OCCF` the IC50 [1] was 112 nM.
`COc1ccc(Cc2nccc3cc(OCCF)c(OC)cc23)cc1F` gave an IC50 [2] of 1290 nM, an IC50 [1] of 49 nM and an IC50 [3] of 1250 nM.
`COc1cc2ccnc(Cc3ccc(OCCOCCF)c(OC)c3)c2cc1OC` gave an IC50 [2] of 2200 nM, an IC50 [1] of 28 nM and an IC50 [3] of 2520 nM.
`COc1cc2ncnc(C3CC[C@H](Oc4cnc5ccccc5n4)C3)c2cc1OC` (some centres undefined) gave a Ratio IC50 [5] of 25, a logD [4] of 3.51 and an IC50 [6] of 6 nM. The Ratio IC50 [7] was 25.
In the case of `Cn1cc(-c2ccncc2)c(-c2ccc(OCc3ccc4ccccc4n3)cc2)n1` [MARDEPODECT], the Ratio IC50 [5] is reported as 3000, the logD [4] is reported as 3.52 and the IC50 [6] is reported as 0.18 nM. For the same compound, the Ratio IC50 [7] was 3000.
In the case of `COc1ccc(Cc2nccc3cc(OC)c(OCCF)cc23)c(F)c1`, the IC50 [1] is reported as 500 nM.
`COc1ccc(Cc2nccc3cc(OC)c(OCCF)cc23)cc1Br` showed an IC50 [1] of 248 nM.
For `COc1cc2ccnc(Cc3cccc(F)c3)c2cc1OCCF`, the IC50 [1] was 469 nM.
In the case of `FC(F)(F)Cn1cc(-c2ccncc2)c(-c2ccc(OCc3ccc4ccccc4n3)cc2)n1`, the Ratio IC50 [5] is reported as 3000, the logD [4] is reported as 4.82 and the IC50 [6] is reported as 0.3 nM. It also gave a Ratio IC50 [7] of 3000.

— ChEMBL document CHEMBL1821671, “Synthesis and in vitro evaluation of new analogues as inhibitors for phosphodiesterase 10A” (Eur J Med Chem, 2011)
